Laboratory results taken from the EternaBench riboswitch data.

Test system: MS2 coat protein
Assay: apparent Kd, MS2 coat protein; higher = weaker binding; RNA-MaP array; FMN 200 µM where present
Procedure, shortened: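 Designs on Illumina sequencing-chip clusters, transcribed by stalled E. coli RNA polymerase, were exposed to SNAP-549-labelled MS2 coat protein in doubling steps from 0.7 or 1.5 nM up to 3 µM, without and then with constant ligand. The buffer held 100 mM Tris-HCl pH 7.5, 80 mM KCl, 4 mM MgCl2, BSA, DTT, yeast tRNA and Tween-20. Apparent Kd values are medians of filtered per-cluster binding-curve fits to green signal normalised to red-channel RNA signal and control-cluster median Fmax.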

[1] = designed as: ON switch for flavin mononucleotide, no ligand
[2] = ligand present: flavin mononucleotide, designed as: ON switch for flavin mononucleotide
[3] = designed as: OFF switch for flavin mononucleotide, no ligand
[4] = ligand present: flavin mononucleotide, designed as: OFF switch for flavin mononucleotide

Row | Sequence | apparent Kd [1] [nM] | apparent Kd [2] [nM] | apparent Kd [3] [nM] | apparent Kd [4] [nM]
1 | GAAAGAAAUCCAACAUGAGGAUCACCCAUGUUAGGCCAGUGGCAGGAUAUGGUGGGACUGAUGCACCAGAAGGGUCAGGUGGGC | 17.9 | 10 | – | –
2 | UUCAGCUCGUGAGGAUAUACAUGUGCUGGAAACAGCACUAAUUAAAUCACAUGAGGAUCACCCAUGUAGAAGGCACGAGCUGAG | – | – | 16.2 | 25.8
3 | UGGUCAUGAUCAGGAUAUUAACAUGGGCUACAUUAAGAAGGGAUAGUGAGAUACGAACUGAACGACAUGAGGAUCACCCAUGUU | 40.4 | 30.4 | – | –
4 | UUGUUAUAUGUAGGAUAUGCGUAUUAUUGUUAUGCAGAAGGACAUGAGGAUCACCCAUGUAUAUUAUUGUUAUAUAUUAUAUAU | – | – | 25.7 | 66.5
5 | UUUUUAGCAGGAUAUAUCCACGACCACAUGAGGAUCACCCAUGUGGCCGCUUGAGGUUGUAUAGAAGGGCUUUUUU | – | – | 14 | 14.8
6 | AUCAGCUCGGCAGGAUAUACGUCACUGCGUCAGCAGUGUGGUAAGAUCACAUGAGGAUCACCCAUGUAGAAGGGACGAGCUGAU | – | – | 11.4 | 74.5
7 | AAGGCGGCUCAGGCCGAGUUUCGCAGAAGGGCACAUGAGGAUCACCCAUGUACCUGGUCUGAUGUGCAGGAUAUGUGAGUCAGC | – | – | 5.6 | 10.4
8 | GACUGAUUGUAGAAGGUACUUAAUACUCAUGUAACAUGAGGAUCACCCAUGUAUCAACAAUAUUGUAAGGAUAUACAUAUCUCA | 231 | 103 | – | –
9 | AUAUCUCUGUAAGGAUAUAGAUGGUAUACGCCUCCGACAUGAGGAUCACCCAUGUUAUAUUUUGUCUAGAAGGUACAGUGUCGG | 656 | 292 | – | –
10 | CUUAUACAUGAGGAUCACCCAUGUUAGGAUAUUCGCCCGCAUUGGAAGUCCGGUCUUGGAAGAAGGAACGUGGG | – | – | 36.8 | 59.1
11 | GACUGCCGAGGAUAUACAUGAGGAUCACCCAUGUGCUUCAGCAUUUUUUAAUGCAUGGGUAGAAGGCGGUAGUU | – | – | 35.4 | 60.7
12 | AAUAACAGAGGAUAUACUGUUUUAUGUGUUUAUUGUUUUAAACAUGAGGAUCACCCAUGUAGAAGGCUGAAUAA | – | – | 27.4 | 27.8
13 | GCUUGUAGAGGAUAUACAAGGGCCUUAGCGGAAAACUCCGCACAUGAGGAUCACCCAUGUAGAAGGCUACCACC | – | – | 16.1 | 97.9
14 | AGGGUAUGAACAUGAGGAUCACCCAUGUACUAGGAAACAAAUGAGGAUAUCGAUAGCAAAGCUAUCGAGAAGGCAUGGGACCCU | 224 | 51.8 | – | –
15 | CUCCUGCAAGGAUAUACAUAGUGACGUCUGUUUAAUCUUAAACAUGAGGAUCACCCAUGUAGAAGGUGCGUCAC | – | – | 16.7 | 18.1
16 | GAAUAAUUGAUCCAAUUUAACUACAUGAGGAUCACCCAUGUGCAGGAUAUCGUAAUAUUUAUUUUCGAGAAGGGCAAGAACGGU | – | – | 162 | 320
17 | UGGCUACAUGAGGAUCACCCAUGUCAGGAUAUGCCGUUGGAUUGCCUUCGUCGUUCGGGUAGAAGGGACUGCGU | – | – | 30.3 | 27.5
18 | GCGUAAUAGAUCCUAUUUAUCUACAUGAGGAUCACCCAUGUGCAGGAUAUGCUAUAAUUUAAUAAGCAGAAGGGCAAUUUCCGC | – | – | 73.3 | 159
19 | CCUCGACAUGAGGAUCACCCAUGUCAGGAUAUUGUGUUUCGGGUUUUUUACCGUUAGGCAAGAAGGGAUGUGUG | – | – | 29.2 | 40.2
20 | AUGCCUUAUGUAGGAUAUGCAUAGCGUUGCUAUGCAGAAGGACAUGAGGAUCACCCAUGUAUGUUAUCAUUACAUAUCUGGCAU | – | – | 27.6 | 271
21 | GGUACCUUCACAGGAUAUGCUAUCCUUUGGGUAGCAGAAGGGUGAUAACAUGAGGAUCACCCAUGUGGUACCGGGCGUGAGCCC | 1180 | 109 | – | –
22 | ACUUUACGAGGAUAUACUGUCGGGCCUCGGGCAUACAUGCGACAUGAGGAUCACCCAUGUAGAAGGCGUUUACU | – | – | 29.5 | 92
23 | GCGUUGAACGAGAAGGCCACUACAUGAGGAUCACCCAUGUCGUGGAGUAUUGGAGGAUAUCGAUCGGCGUCUCAUGAGGACAUA | – | – | 5.34 | 5.62
24 | GGGCUCGGAGGAUAUACAAUGGGCCCGGGAAACCGGGCCCUACAUGAGGAUCACCCAUGUAGAAGGUCGGGCUC | – | – | 16.4 | 24.8

Row | Sequence | apparent Kd [1] [nM] | apparent Kd [2] [nM] | apparent Kd [3] [nM] | apparent Kd [4] [nM]
25 | UUAUUUUUACAGAAGGUUUAAUAAUAUAUAUGAGAAGGAUAUGUAACAUGAGGAUCACCCAUGUUUCACCUAUAUGAGGAUCAU | – | – | 7.26 | 6.11
26 | CGUAGGUAGCUGGAGGAUAUUCGAGUGGUAACAUGAGGAUCACCCAUGUGGUGAGAGGAACAUGAGGAGAAGGCUAGCUGCCUGC | 1290 | 1530 | – | –
27 | AACAGGACAGGAUAUACAUGAGGAUCACCCAUGUAGGAAACAAGCAGAGUACCAAAAAGUAGAAGGGUCAUGGA | – | – | 60.2 | 79.5
28 | AAAAAAAAAAGUCAGGAUAUGCAGGGCGGGACAUGAGGAUCACCCAUGUGGCGGAAAAAAAAAAAGCAGAAGGGACGAAUAAAAAA | 53.2 | 27.4 | – | –
29 | UAUAUAAUUAAGAGCUGGAAUAAAACAUGAGGAUCACCCAUGUAGGAUAUCAGCACGAUAAGUGCUGAGAAGGACAACCAGCUC | – | – | 15.8 | 16.9
30 | ACCUAUGAGGAGGAUAUACGGUGCGAAAGGACGGUAGAAGGCUUCACAUGAGGAUCACCCAUGUCGAUAAGCGA | – | – | 21.2 | 22.5
31 | AGUCAGAGCAGAGGAUAUAUACAUGAGGAUCACCCAUGUGACUGACUAUGCUAGAAAUAGCAUGUAUAGAAGGCUGCUCUGACA | – | – | 85 | 223
32 | GGAUGACAAAGUCAUCCAUAACGAACAUGAGGAUCACCCAUGUAGGAUAUGCUACUCAAAGAGUAGCAGAAGGACAUGUGCCUU | – | – | 36 | 239
33 | AUCCGACAUGAGGAUCACCCAUGUCAGGAUAUGGACUGACAUCGAAAGGAUGGCAGAACCAGAAGGGACUGGGC | – | – | 29.9 | 56.2
34 | GUUGUACGAGGAUAUACAUGAGGAUCACCCAUGUGUGUUGUGGGCGACGUACGUUUAUGUAGAAGGCGUGCGGC | – | – | 63.6 | 115
35 | UGACGGAGCUGAGGAUAUAACAUGAGGAUCACCCAUGUAAGUCUCCAGGAAACUGGAGACAAAUGUUAGAAGGCAGCUCCGUCA | – | – | 39.4 | 50.7
36 | AGCUACGUUUCGUAGCAGUGUCAUCGAGAAGGCUCAUAUACAUGAGGAUCACCCAUGUUUUCAUGGGAGGAUAUCGAUGAUACA | 108 | 8.76 | – | –
37 | AACUAAGAAUUAAUGGUGACUGACAGAAGGCAAUAGAAUGAGACCGACAUGAGGAUCACCCAUGUUGAGGAUAUGUCUUGCUAC | – | – | 6.59 | 7.2
38 | AACAAAUAUGAUCAUUAUGUAAGGCAGGAUAUCCCACAUGAGGAUCACCCAUGUACAGUACAUAGGGAGAAGGGCCGAAUGGGA | 72 | 6.8 | – | –
39 | GAUUUGUGACAAUUACAUGAGGAUCACCCAUGUUGUAGUAUGCAGGAUAUGUGGUAUAUUAUUUAACAGAAGGGCAAUAAUUUU | 98 | 46.4 | – | –
40 | CUUAUGUGAGGAUAUCAGUAGUAAAAAAAUAAAAUUACUACUGAGAAGGCACAUGAGGAUCACCCAUGUCUUUC | – | – | 33 | 37.8
41 | CUCUUGUGAGGAUAUCAGGUGUGCUAGCGUACUGGUACAUCUGAGAAGGCACAUGAGGAUCACCCAUGUUUCAA | – | – | 118 | 21.9
42 | GGAGCACGCACAGGAUAUCCGGCGACGCUCGUCGGAGAAGGGUGACAUGAGGAUCACCCAUGUACGUGCAACUCAGUUUGAGAG | 43.6 | 36.1 | – | –
43 | AGCUACGUUUCGUAGCAGCUAGAAAAGGAUAUUCAAUUUUUCACAUGAGGAUCACCCAUGUAUGUGAAGAAGGCGCCUAGAAAG | 50.4 | 35.9 | – | –
44 | GACUACGAGGGAGGAUAUCCUCAUUAAAAUGGUGGAGAAGGCCCUCUACAUGAGGAUCACCCAUGUAUCGCUAUAGUCAGAAAU | 10.8 | 6.53 | – | –
45 | GUAUCAUACCAAGGAUAUUUAGGACUUGUGUAGACAUGAGGAUCACCCAUGUGGCGUUAGUCACGGGAGAAGGUGGUAUGAUAC | 78.5 | 18.8 | – | –
46 | UCAUGUUUAGAGGAUAUGAUUACUCUAGAGUGAUCAGAAGGCUAGACAUGAGGAUCACCCAUGUCAGAACAUGU | – | – | 34.4 | 24.8
47 | GGAUUUGUUCCAAUUUCGGUGAGUAAGGAUAUGCAUGGCAUACAUGAGGAUCACCCAUGUUGUCGGCAGAAGGUGCCACAACGU | 59.4 | 15.2 | – | –
48 | AGUAGAUCAGGAUAUACGUAAAUGGUAAUUAUGUAACUUCUACAUGAGGAUCACCCAUGUAGAAGGGAUCUACA | – | – | 13.6 | 13.4
